Results published in ChEMBL document CHEMBL2029265, “2-(Pyrrolidin-1-yl)ethyl-3,4-dihydroisoquinolin-1(2H)-one derivatives as potent and selective histamine-3 receptor antagonists” (J Med Chem, 2012).

Assays:
[1] = Tmax in Long Evans rat at 10 mg/kg, po administered as single dose; format: ADME, organism-based; design: dose 10 mg/kg, route oral; conditions: in vivo
How it was run: (§1)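 Male Long Evans rats, single oral dose 10 mg/kg in 2% Tween/0.5% methyl cellulose in water. Plasma pharmacokinetics.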

[2] = Volume of distribution in Long Evans rat at 2 mg/kg, iv administered as single bolus dose; format: ADME, organism-based; design: dose 2 mg/kg, route intravenous; conditions: in vivo
How it was run: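 Male Long Evans rats, single intravenous bolus 2 mg/kg, vehicle DMSO/80% PEG 200. Plasma pharmacokinetics.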

[3] = AUC (0 to infinity) in Long Evans rat at 10 mg/kg, po administered as single dose; format: ADME, organism-based; design: dose 10 mg/kg, route oral, time infinity; conditions: plasma
How it was run: (§2)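 Male Long Evans rats received one oral dose of 10 mg/kg, formulated in 2% Tween/0.5% methyl cellulose in water. Plasma pharmacokinetic parameters were derived from this single dose.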

Canis familiaris [4] = test: Toxicity in dog assessed as QTc prolongation at 20 mg/kg/day administered for 14 days as repeat dose; format: organism-based, Canis lupus familiaris; conditions: in vivo, 336 h
How it was run: (§3)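 Dogs dosed for 14 days in a repeat-dose toxicity study at 20, 60 and 120 mg/kg/day. Clinical signs and QTc monitored.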

Rattus norvegicus [5] = test: Reversal of time-induced cognitive deficit in po dosed rats by novel object recognition test; format: functional; conditions: read-out: MED
Salmonella typhimurium = test: Mutagenic activity in Salmonella typhimurium assessed as revertants by Ames test; format: toxicity, organism-based; conditions: salmonella enterica subsp. enterica serovar typhimurium
How it was run: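 Screening Ames bacterial reverse mutation assay in Salmonella typhimurium, run at multiple dosages.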

[6] = Clearance in beagle dog at 2 mg/kg, iv administered as single bolus dose; format: ADME, organism-based, Canis lupus familiaris; design: dose 2 mg/kg, route intravenous; conditions: in vivo
How it was run: (§4)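 Male beagle dogs received a single intravenous bolus dose of 2 mg/kg. Plasma clearance, volume of distribution and elimination half-life were determined.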

Canis familiaris [7] = test: Toxicity in dog assessed as arrhythmia at 20 mg/kg/day administered for 14 days as repeat dose; format: organism-based, Canis lupus familiaris; conditions: in vivo, 336 h; how it was run: as §3
[8] = Clearance in Long Evans rat at 2 mg/kg, iv administered as single bolus dose; format: ADME, organism-based; design: dose 2 mg/kg, route intravenous; conditions: in vivo
How it was run: (§5)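 Male Long Evans rats were given a single intravenous bolus of 2 mg/kg in DMSO/80% PEG 200. Clearance, volume of distribution and elimination half-life were derived.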

[9] = Terminal half life in Long Evans rat at 10 mg/kg, po administered as single dose; format: ADME, organism-based; design: dose 10 mg/kg, route oral; conditions: in vivo, read-out: beta t1/2 (converted); how it was run: as §1
Canis familiaris [10] = test: Toxicity in dog assessed as convulsions at >/= 60 mg/kg/day administered for 14 days as repeat dose; format: organism-based, Canis lupus familiaris; conditions: in vivo, 336 h; how it was run: as §3
[11] = Elimination half life in beagle dog at 2 mg/kg, iv administered as single bolus dose; format: ADME, organism-based, Canis lupus familiaris; design: dose 2 mg/kg, route intravenous; conditions: in vivo, read-out: beta t1/2 (converted); how it was run: as §4
[12] = Oral bioavailability in beagle dog at 10 mg/kg administered as single dose; format: ADME, organism-based, Canis lupus familiaris; conditions: in vivo
[13] = Elimination half life in Long Evans rat at 2 mg/kg, iv administered as single bolus dose; format: ADME, organism-based; design: dose 2 mg/kg, route intravenous; conditions: in vivo, read-out: beta t1/2 (converted); how it was run: as §5
Mus musculus = test: Reversal of MK-801-induced memory deficit in po dosed mice at measured after 24 hrs by social odor recognition test; conditions: read-out: MED
[14] = Toxicity in dog; format: organism-based, Canis lupus familiaris; conditions: in vivo
How it was run: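 14-day repeat-dose study in dogs at 20, 60 and 120 mg/kg/day, with clinical observation including cardiac rhythm and QTc; maximum tolerated dose derived from findings across dose groups.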

[15] = Volume of distribution in beagle dog at 2 mg/kg, iv administered as single bolus dose; format: ADME, organism-based, Canis lupus familiaris; design: dose 2 mg/kg, route intravenous; conditions: in vivo
How it was run: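 Male beagle dogs, single intravenous bolus 2 mg/kg. Plasma pharmacokinetics.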

[16] = Cmax in Long Evans rat at 10 mg/kg, po administered as single dose; format: ADME, organism-based; design: dose 10 mg/kg, route oral; conditions: in vivo; how it was run: as §2
[17] = Oral bioavailability in Long Evans rat at 10 mg/kg administered as single dose; format: ADME, organism-based; conditions: in vivo; how it was run: as §2
[18] = Toxicity in rat; format: organism-based; conditions: in vivo
How it was run: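 14-day repeat-dose study in rats at 60, 200 and 600 mg/kg/day, with clinical observation and tissue findings; maximum tolerated dose derived from findings across dose groups.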

Rattus norvegicus [19] = test: Toxicity in rat assessed as respiratory distress at 600 mg/kg/day administered for 14 days as repeat dose; format: organism-based; conditions: in vivo, 336 h
Rattus norvegicus [20] = test: Toxicity in rat assessed as epithelial hyperplasia at 600 mg/kg/day administered for 14 days as repeat dose; format: organism-based; conditions: in vivo, 336 h

Compound: CN(C)C(=O)c1ccc(-c2ccc3c(c2)CCN(CCN2CCCC2)C3=O)cc1.Cl
- Tmax [1]: 18 min
- Vd [2]: 2.1 L/kg
- AUC(0-inf) [3]: 1650 ng·h/mL
- Activity (Canis familiaris [4]): Toxic
- minimal effective dose (Rattus norvegicus [5]): 1 mg/kg
- Activity (Salmonella typhimurium): Non-toxic
- clearance [6]: 23 mL/min/kg
- Activity (Canis familiaris [7]): Toxic
- clearance [8]: 87 mL/min/kg
- half-life [9]: 48 min
- Activity (Canis familiaris [10]): Toxic
- half-life [11]: 96 min
- bioavailability [12]: 57%
- half-life [13]: 18 min
- minimal effective dose (Mus musculus): 1 mg/kg
- MTD [14]: 20 mg/kg/day
- Vd [15]: 3.1 L/kg
- Cmax [16]: 989 ng/mL
- bioavailability [17]: 85%
- MTD [18]: 200 mg/kg/day
- Activity (Rattus norvegicus [19]): Toxic
- Activity (Rattus norvegicus [20]): Toxic
